STAT3 activator: IL-6 driven STAT3 reporter potentiators, primary screen, U3A cells, luciferase, luminescence, MLSCN library; AID 871, 2007; IL-6 STAT3-luciferase reporter; 100% = signal with IL-6 EC80 alone; activation (% of control), % at 5.6 µM; 190,000 tested, 0.91% active;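 active = activation above the screen-wide mean of compound activation plus 3 SD, cut at about 130% in these data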;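 also: 0% = background luminescence of wells with medium and substrate only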
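Material: STAT3-luciferase reporter U3A cells; Probe or stimulus: IL-6 (33 ng/mL); Incubation: compound pre-incubation 1 h before IL-6, then 6 h stimulation at 37 °C; Technique: luminescence from STAT3-driven luciferase reporter; Evaluation: % activation versus median of IL-6-stimulated wells; Controls: IL-6-only high control.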
FXIIa inh 1536: human FXIIa protease inhibitors, primary screen, biochemical, 1536-well; Coagulation factor XII (Homo sapiens), P00748; purified FXIIa, Boc-QGR-AMC fluorogenic substrate, 2 h; inhibition, % at 5 µM; 220,000 tested, 0.3% active; AID 800, 2007; in the data active = inhibition above about 40%;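 also: 0% = enzyme with no compound and 100% = blank without enzyme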
Thrombin inh: human alpha-thrombin inhibitors, primary screen, counter-screen for coagulation protease inhibitor project, biochemical, 1536-well, fluorogenic AMC substrate. Prothrombin (Homo sapiens), P00734. Boc-VPR-AMC fluorogenic substrate cleavage. inhibition, % at 5 µM. 220,000 tested, 0.26% active. AID 1046, 2008;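 active = inhibition at or above 40%; inactive = inhibition below 40%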;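 also: 0% = enzyme with no compound and 100% = wells without enzyme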
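System – human alpha-thrombin protein · Reagent – Boc-VPR-AMC substrate, 15 µM final · Compound – 5 µM single dose in 0.2% DMSO · Schedule – reaction at room temperature · Technique – AMC fluorescence at 355 nm excitation and 460 nm emission · Read-out basis – % inhibition relative to enzyme controls and enzyme-free blanks · Control set – no-compound enzyme wells and no-enzyme blanks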
KLK5 inh: human KLK5 protease inhibitors, primary screen, biochemical, 1536-well; inhibition, % at 5 µM; 210,000 tested, 0.59% active; recombinant hK5, fluorogenic AMC substrate cleavage;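 active = inhibition of 40% or more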;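 also: 0% = enzyme controls without compound and 100% = no-enzyme blanks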
Target sequence (Q9Y337 67-293 limits assumed): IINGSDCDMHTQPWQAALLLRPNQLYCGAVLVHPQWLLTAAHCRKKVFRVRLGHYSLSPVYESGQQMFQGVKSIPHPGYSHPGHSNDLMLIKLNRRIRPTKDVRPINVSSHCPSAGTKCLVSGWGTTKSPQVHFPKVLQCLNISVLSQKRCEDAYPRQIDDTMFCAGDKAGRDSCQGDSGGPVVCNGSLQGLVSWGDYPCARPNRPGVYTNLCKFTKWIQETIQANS
AHR activator: AHR activators, primary screen, cell-based, luminescence, luciferase reporter, human | Aryl hydrocarbon receptor (Homo sapiens), P35869 | AHR-responsive luciferase reporter cells | 320,000 tested, 2.5% active | AID 2796, 2010 | activation, % at 5 µM; in the data active = activation above about 47%;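 also: 0% = vehicle wells and 100% = reference agonist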
FXIa inh: human FXIa protease inhibitors, primary screen, biochemical, 1536-well; Coagulation factor XI (Homo sapiens), P03951; purified FXIa, Boc-Glu-Ala-Arg-AMC fluorogenic substrate; inhibition, % at 5 µM; 220,000 tested, 0.14% active; AID 798, 2007;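 active = inhibition of at least 40%; inactive = inhibition below 40%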;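 also: fluorescence of freed AMC excited at 355 nm; 0% = enzyme without compound and 100% = no enzyme blank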
AHR act cf: AHR activators, confirmation, cell-based, luminescence, luciferase reporter, human. activation, % at 9 µM. shares compounds with AHR activator. 2,300 tested, 87% active. human cells, AHR-responsive luciferase reporter. AID 2845, 2010; in the data active = activation above about 49%;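 also: HepG2 hepatoma cells carrying a DRE-driven firefly luciferase reporter; 0% = vehicle wells and 100% = reference agonist wells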
PXR act counter: human PXR activators, counter-screen for AHR activator project, cell-based, luciferase luminescence; shares compounds with AHR activator; 2,300 tested, 88% active; AID 434939, 2010; activation, % at 11.6 µM; cell-based PXR reporter; in the data active = activation above about 11%;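 also: human hepatoma DPX-2 cells expressing full-length human PXR; 0% = DMSO and 100% = reference agonist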
Target sequence (O75469 whole entry, looked up): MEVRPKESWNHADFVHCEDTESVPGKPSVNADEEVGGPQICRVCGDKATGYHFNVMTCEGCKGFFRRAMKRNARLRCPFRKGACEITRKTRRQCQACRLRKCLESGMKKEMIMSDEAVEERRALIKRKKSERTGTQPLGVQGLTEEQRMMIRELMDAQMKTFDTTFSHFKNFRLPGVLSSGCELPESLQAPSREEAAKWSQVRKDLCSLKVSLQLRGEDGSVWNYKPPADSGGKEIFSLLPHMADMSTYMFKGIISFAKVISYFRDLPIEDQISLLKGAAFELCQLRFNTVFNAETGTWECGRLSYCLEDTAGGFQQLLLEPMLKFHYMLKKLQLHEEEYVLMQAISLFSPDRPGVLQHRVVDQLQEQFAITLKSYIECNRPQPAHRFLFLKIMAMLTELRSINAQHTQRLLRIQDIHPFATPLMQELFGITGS
* = called active by the depositor; . = no result shown. Most compounds without a hit are left out; they make up all but 3.5% or so of the library.

SMILES | STAT3 activator | FXIIa inh 1536 | Thrombin inh | KLK5 inh | AHR activator | FXIa inh | AHR act cf | PXR act counter
N/C(=N\c1nc2ccccc2o1)NC(=O)c1ccc(F)cc1 | 90.2 | 14.4 | 0.0 | -15.0 | 82.8* | 4.4 | 144.8* | 29.6*
CCC(C)n1c(SCC(=O)NC2CCS(=O)(=O)C2)nc2ccccc2c1=O (stereo unspecified) | . | . | . | . | 1.3 | . | . | .
O=C1c2ccccc2C(=O)N1OCCOCCOCCON1C(=O)c2ccccc2C1=O | 104.1 | 16.1 | -8.3 | 3.3 | 7.8 | 20.3 | . | .
COc1ccc(N2CCN(C(=O)c3cc4c(-c5ccc(Cl)cc5)nn(C)c4s3)CC2)cc1 | 133.3* | 14.4 | -0.1 | 0.2 | 90.1* | 5.7 | 121.3* | 33.1*
O=C(Cc1ccccc1[N+](=O)[O-])NNC(=O)Nc1ccc2c(c1)OCO2 | . | . | . | . | 20.6 | . | . | .
COc1ccccc1C(=O)OCc1c(-c2ccccc2)ncc2ccccc12 | . | . | . | . | 11.6 | . | . | .
CCCN1C(=O)c2cc(C(=O)Nc3ccccc3OC)ccc2C1Nc1ccccc1OC (stereo unspecified) | . | 4.1 | 0.0 | -0.7 | 94.3* | -0.6 | 65.4* | 72.2*
Clc1ccccc1-c1nc(-c2ccc(Br)o2)no1 | . | . | . | . | 100.5* | . | 108.2* | 42.8*
CCOC(=O)C1(CCCc2ccccc2)CCN(CC(O)CO)CC1 (stereo unspecified) | 110.8 | 5.7 | -7.1 | -2.8 | 8.4 | -3.9 | . | .
O=C1N/C(=N\c2ccccn2)SC1Cc1ccccc1Cl (stereo unspecified) | . | 16.2 | 11.3 | 5.0 | 79.6* | 5.7 | 89.1* | 33.9*
COc1ccc(C(=O)NC(C)c2ccc(-n3ccnc3)cc2)cc1[N+](=O)[O-] (stereo unspecified) | . | . | . | . | 9.1 | . | . | .
COc1ccc(CNC(=O)Nc2cccc3ccccc23)cc1 | 101.6 | 14.0 | -3.5 | -16.8 | 9.8 | -4.1 | . | .
CCCn1c(SCC(=O)Nc2cc(C(=O)O)ccc2C)nc2sc3c(c2c1=O)CCC3 | . | . | . | . | -0.8 | . | . | .
CCCCc1nc2cc(C(=O)NCc3cc(C)n(C)n3)ccc2o1 | . | . | . | . | 5.6 | . | . | .
Cc1cccc(Nc2nc(-c3cccs3)cs2)n1 | 121.4 | 13.8 | 1.0 | -9.1 | 87.2* | 5.2 | 160.5* | 20.8*
O=C(CCc1ccccc1)N1CCN(S(=O)(=O)c2cccs2)CC1 | . | . | . | . | 0.3 | . | . | .
COc1cc(-c2nc(-c3ccc(Br)o3)no2)cc(OC)c1OC | 104.5 | -2.9 | -6.8 | -2.3 | 91.4* | -7.0 | 84.3* | 13.9*
CC(C)CC(C)NNC(=O)c1cc2ccccc2[nH]1 (stereo unspecified) | 97.8 | 9.8 | -2.0 | 1.8 | 13.7 | 2.4 | . | .
O=C1Nc2ccc(C(F)(F)F)cc2N2CCCC12 (stereo unspecified) | . | . | . | . | 8.5 | . | . | .
COc1ccc(N=Nc2c(C)n[nH]c2C)cc1 | . | . | . | . | 46.9 | . | . | .
COc1ccc(Cl)cc1NC(=O)C1CCN(C(=O)C2CC(=O)N(c3ccc(C)cc3)C2)CC1 (stereo unspecified) | . | . | . | . | -0.4 | . | . | .
O=C(CSc1ccc(S(=O)(=O)N2CCOCC2)cn1)Nc1ccc(F)c(F)c1 | . | . | . | . | 1.0 | . | . | .
NC(=O)c1c(NC(=O)c2cc3ccccc3o2)sc2c1CCC2 | 71.4 | 15.0 | 5.8 | -9.5 | 85.5* | -0.7 | 48.3* | 6.8
COc1ccc(Br)cc1C(=O)Nc1cc(C)cc(C)c1 | 99.2 | 16.8 | 1.1 | -7.2 | 113.4* | 0.8 | 100.3* | 18.2*
CC1=CCC2C(=O)N(c3ccc(C)c(Br)c3)C(=O)C2C1 (stereo unspecified) | 94.1 | 11.7 | 1.6 | -4.0 | 90.1* | 8.8 | 2.6 | 87.2*
SMILES | STAT3 activator | FXIIa inh 1536 | Thrombin inh | KLK5 inh | AHR activator | FXIa inh | AHR act cf | PXR act counter
Cc1ccc(-c2nc3ccccn3c2C=O)cc1 | 106.7 | 4.3 | -3.7 | -12.5 | 10.2 | 0.3 | . | .
CCCCN(CC)C(=O)CSc1nc2n[nH]c(C)c2c(=N)n1-c1cccc(C)c1 | 89.0 | 4.0 | 25.5 | -2.3 | 86.1* | -1.8 | 46.3 | 146.5*
Cc1ccccc1-c1nc(-c2cccnc2)no1 | 112.1 | 1.8 | -5.1 | -3.1 | 107.0* | -6.7 | 104.8* | .
CCOC(=O)Cc1cc(-c2ccc(O)cc2)nc2ccc3ccccc3c12 | 106.5 | -2.0 | -1.5 | 15.8 | 101.5* | -12.0 | 91.8* | .
O=C(NCC1OCCc2ccccc21)c1ccco1 (stereo unspecified) | 102.5 | 8.0 | -2.0 | -22.3 | 86.1* | -3.1 | 129.2* | 14.2*
S=C(NCc1ccc2[nH]c3c(c2c1)CCCC3)Nc1ccccc1 | 92.8 | 11.4 | 0.8 | -13.1 | 112.0* | 7.3 | 71.1* | 35.5*
Cc1ccccc1CN1CCCOCCS1(=O)=O | . | . | . | . | -1.9 | . | . | .
C/C(=N\NC(=O)c1cc(O)ccc1O)c1cccc(NC(=O)c2ccc(Cl)cc2)c1 | . | . | . | . | -5.0 | . | . | .
NC(=S)N/N=C/c1ccc(-c2ccc([N+](=O)[O-])cc2)o1 | 108.2 | 6.3 | -2.0 | 1.0 | 91.5* | 4.3 | 118.3* | 14.2*
Cc1cccc(-c2cc(C(=O)NCc3ccccn3)c3ccccc3n2)c1 | 111.2 | -0.5 | 10.5 | -1.5 | 16.9 | -7.9 | . | .
S=c1[nH]c2ccccc2n1CCOc1ccccc1 | . | . | . | . | 96.2* | . | 101.6* | 77.4*
CC(C)(O)[C@@H]1CC[C@@](C)(C2CC[C@]3(C)C2[C@H](O)CC2[C@@]4(C)CC[C@H](O)C(C)(C)C4[C@@H](O[C@H]4O[C@@H](CO)[C@H](O)[C@@H](O)[C@@H]4O[C@@H]4O[C@H](CO)[C@@H](O)[C@H](O)[C@H]4O)C[C@]23C)O1 (stereo in doubt) | . | . | . | . | -0.5 | . | . | .
CCOc1ccc(C2C(C(=O)c3cccs3)=C(O)C(=O)N2CCCn2ccnc2)cc1 (stereo unspecified) | 98.3 | . | . | . | 3.0 | . | . | .
O=C(Nc1cccc(Cl)c1)c1ccc(=O)[nH]n1 | . | . | . | . | 148.2* | . | 103.8* | .
Cc1c(N2C(=O)/C(=C3/C(=O)N(C)c4ccccc43)SC2=S)c(=O)n(-c2ccccc2)n1C | 98.0 | 20.4 | 6.1 | -0.9 | 6.5 | 6.5 | . | .
Cn1c(=O)c2c(nc(/C=C/c3cccc(Cl)c3)n2C)n(C)c1=O | . | . | . | . | 86.0* | . | 54.7* | .
C=CCNC(=O)c1cc(-c2ccncc2)nc2c(C)cc(C)cc12 | . | . | . | . | 80.7* | . | 65.2* | 44.8*
Cc1ccccc1NC(NC(=O)c1cccnc1)C(Cl)(Cl)Cl (stereo unspecified) | 102.2 | 4.8 | -4.7 | 2.3 | 3.0 | -4.0 | . | .
Cc1occc1C(=O)/C(C#N)=C/c1ccc(O)c(Br)c1 | . | . | . | . | 0.3 | . | . | .
O=C(NCc1nc(-c2ccc(C(F)(F)F)cc2)no1)Nc1cc(Cl)cc(Cl)c1 | . | 12.8 | 2.8 | 4.9 | 12.2 | 3.7 | . | .
CCC(=O)N(CCc1ccccc1)Cc1cc2cc3c(cc2[nH]c1=O)OCO3 | 103.8 | 19.0 | 3.5 | -29.7 | 91.7* | 2.1 | 93.0* | 54.1*
O=c1[nH]c(SCc2ccccc2Cl)nc2c1cnn2-c1ccccc1 | 97.1 | 13.0 | -0.3 | -4.3 | 116.5* | 2.2 | 76.9* | 104.5*
O=C(/C=C/c1ccco1)NC(=S)Nc1cccc(-c2nc3ccccc3s2)c1 | 109.7 | . | . | . | 81.5* | . | 117.9* | 32.5*

Source: PubChem BioAssay
